Experiment [1] concerns the target T1, Galectin-1 (Homo sapiens, UniProt P09382). Nature of the experiment: Inhibition of lactose binding to human [15N]-labelled Galectin-1 at molar ratio of 1:5 Gal1:compound by heteronuclear NMR spectroscopy analysis.
Experiment [2] deals with COLO 205. The experiment in a line: Cytotoxicity against human COLO205-R cells assessed as cell viability by MTT assay. The format is functional, cell-based. The gist of the method: (§1)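 Cells grown as monolayers in RPMI with 10% FCS and 2 mM glutamine at 37 °C, 5% CO2, seeded at 2 × 10^3 cells/well. Then 72 h drug exposure and 48 h wash-out, followed by 0.4 mg/mL MTT for 4 h at 37 °C. Formazan dissolved in DMSO, absorbance read at 560 nm, and IC50 determined per cell line.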

The target of experiment [3] is T1, Galectin-1. The experiment in a line: Inhibition of FITC-conjugated human Galectin-1binding to CD4+ cell surface glycans of gal1 -/- mouse after 30 mins by flow cytometry. The procedure, abridged: (§2)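 Splenocytes from gal-1−/− mice, with RBCs lysed in ACK for 5 min on ice. Cells stained with lineage antibodies for 40 min on ice, then given FITC-gal-1 (0.1 or 0.2 μM; FITC:protein labeling ratio 10:1) with or without compound for 30 min on ice. Binding read by multiparameter flow cytometry gated on CD4+, CD8+ and CD31+ cells.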

Experiment [4] concerns the target T1, Galectin-1. The experiment in a line: Binding affinity to human [15N]-labelled Galectin-1 at 60 uM by heteronuclear NMR spectroscopy analysis. The gist of the method: (§3)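 Uniformly 15N-labeled recombinant human gal-1 was expressed in E. coli BL21(DE3) and dissolved at 1 mg/mL in 20 mM potassium phosphate, pH 7.0, 50 μM EDTA, 95% H2O/5% D2O. Compound was titrated and followed by 1H-15N HSQC, reading resonance broadening and intensity changes. Averaged intensity change was plotted against free ligand, with bound ligand estimated from total gal-1 monomer (60 μM).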

Experiment [5] addresses T1, Galectin-1. The experiment in a line: Binding affinity to human [15N]-labelled Galectin-1 by heteronuclear NMR spectroscopy analysis. The procedure, abridged: as §3
For experiment [6], the target named is T1, Galectin-1. Nature of the experiment: Inhibition of FITC-conjugated human Galectin-1binding to CD8+ cell surface glycans of gal1 -/- mouse at 100 uM after 30 mins by flow cytometry. The gist of the method: as §2
Experiment [7] concerns the target T1, Galectin-1. Nature of the experiment: Inhibition of FITC-conjugated human Galectin-1binding to CD31+ endothelial cell surface glycans of gal1 -/- mouse at 20 uM after 30 mins by flow cytometry. The gist of the method: as §2
Experiment [8] concerns the target T1, Galectin-1. The experiment in a line: Inhibition of FITC-conjugated human Galectin-1binding to CD31+ endothelial cell surface glycans of gal1 -/- mouse after 30 mins by flow cytometry. The procedure, abridged:
as §2

Experiment [9] concerns the target T1, Galectin-1. The experiment in a line: Inhibition of FITC-conjugated human Galectin-1binding to CD4+ cell surface glycans of gal1 -/- mouse at 100 uM after 30 mins by flow cytometry. The gist of the method:
as §2

Experiment [10] has as its target T1, Galectin-1. Nature of the experiment: Inhibition of FITC-conjugated human Galectin-1binding to CD8+ cell surface glycans of gal1 -/- mouse at 20 uM after 30 mins by flow cytometry. The procedure, abridged: as §2
Experiment [11] has as its target T1, Galectin-1. Nature of the experiment: Inhibition of FITC-conjugated human Galectin-1binding to CD31+ endothelial cell surface glycans of gal1 -/- mouse at 100 uM after 30 mins by flow cytometry. The gist of the method:
as §2

For the next experiment, the system named is DU-145. The experiment in a line: Cytotoxicity against human DU145 cells assessed as cell viability by MTT assay. It is filed as functional, cell-based. The gist of the method: as §1
For the next experiment, the system named is HT-29. Nature of the experiment: Cytotoxicity against human HT-29 cells assessed as cell viability by MTT assay. The format is functional, cell-based. The gist of the method: as §1
Another experiment deals with SQ20B. Nature of the experiment: Cytotoxicity against human SQ20B cells assessed as cell viability by MTT assay. The format is functional, cell-based. The gist of the method: as §1
Experiment [12] deals with T1, Galectin-1. The experiment in a line: Inhibition of FITC-conjugated human Galectin-1binding to CD8+ cell surface glycans of gal1 -/- mouse after 30 mins by flow cytometry. The gist of the method: as §2
The target of experiment [13] is T1, Galectin-1. Nature of the experiment: Binding affinity to Galectin-1 in human Jurkat E6-1 cells surface glycans assessed as attenuation of agglutination at 20 uM by morphometric analysis. The format is cell-based. The procedure, abridged: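 Jurkat E6.1 cells (2 × 10^6 per 200 μL RPMI 1640) agglutinated with 1 μM gal-1 and incubated at 22 °C in medium alone or with 20 μM compound. Agglutination imaged by inverted phase microscopy, then digitally quantified by pixel-based morphometric analysis.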

For a further experiment, the system named is HEp-2. Nature of the experiment: Cytotoxicity against human Hep2 cells assessed as cell viability by MTT assay. The format is functional, cell-based. The gist of the method: as §1
The test system of the next experiment is SK-HEP1. Nature of the experiment: Cytotoxicity against human SKHEP1 cells assessed as cell viability by MTT assay. The format is functional, cell-based. The gist of the method: as §1
Experiment [14] concerns the target T1, Galectin-1. Nature of the experiment: Inhibition of FITC-conjugated human Galectin-1binding to CD4+ cell surface glycans of gal1 -/- mouse at 20 uM after 30 mins by flow cytometry. The procedure, abridged:
as §2

Experiment [15] deals with COLO 205. The experiment in a line: Cytotoxicity against human COLO205-S cells assessed as cell viability by MTT assay. It is filed as functional, cell-based. The procedure, abridged: as §1

The source made the active and inactive calls. No cut-off for these calls is given here.

T1 sequence (P09382 whole entry): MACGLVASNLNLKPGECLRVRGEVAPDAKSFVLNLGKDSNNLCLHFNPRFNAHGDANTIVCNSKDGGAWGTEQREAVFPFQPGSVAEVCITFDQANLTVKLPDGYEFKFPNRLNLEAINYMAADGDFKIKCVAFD

As to `CN(C)CCNC(=O)COc1c2cccc1Cc1cccc(c1OCC(=O)NCCN(C)C)Cc1cccc(c1OCC(=O)NCCN(C)C)Cc1cccc(c1OCC(=O)NCCN(C)C)C2` [OTX-008], the inhibition entry on Galectin-1 [1] is “Active”. The Activity result in the experiment with COLO 205 [2] was “Dose-dependent effect”; on Galectin-1 [4], 50%; with DU-145 it was “Dose-dependent effect”; in the experiment on HT-29 it was “Dose-dependent effect”; in the experiment on SQ20B it was “Dose-dependent effect”; at Galectin-1 [13], 80%. The Activity entry with HEp-2, with SK-HEP1 and with COLO 205 [15] was “Dose-dependent effect” in each case. Besides, the inhibition entry on Galectin-1 [3] is “Dose-dependent effect”; on Galectin-1 [6], 100%; on Galectin-1 [7], 50%; on Galectin-1 [8], “Dose-dependent effect”; on Galectin-1 [9] it was 100%; at Galectin-1 [10], 80%. For the same molecule, the inhibition at Galectin-1 [11] is 70%; on Galectin-1 [12] it was “Dose-dependent effect”; at Galectin-1 [14], 80%. Moreover, binding on Galectin-1 [5] was put at a Kd of 30 µM.

(Values after ChEMBL document CHEMBL2086291, “Antitumor agent calixarene 0118 targets human galectin-1 as an allosteric inhibitor of carbohydrate binding” (J Med Chem, 2012).)
